Measured values taken from ChEMBL document CHEMBL1132930, “Characterization of the binding site of the histamine H(3) receptor. 2. Synthesis, in vitro pharmacology, and QSAR of a series of monosubstituted benzyl analogues of thioperamide” (J Med Chem, 2000).

The compounds below were run against Histamine H3 receptor (Cavia porcellus) (UniProt Q9JI35). Conditions: Jejunum.
Histamine H3 receptor (Cavia porcellus), sequence (Q9JI35 whole entry): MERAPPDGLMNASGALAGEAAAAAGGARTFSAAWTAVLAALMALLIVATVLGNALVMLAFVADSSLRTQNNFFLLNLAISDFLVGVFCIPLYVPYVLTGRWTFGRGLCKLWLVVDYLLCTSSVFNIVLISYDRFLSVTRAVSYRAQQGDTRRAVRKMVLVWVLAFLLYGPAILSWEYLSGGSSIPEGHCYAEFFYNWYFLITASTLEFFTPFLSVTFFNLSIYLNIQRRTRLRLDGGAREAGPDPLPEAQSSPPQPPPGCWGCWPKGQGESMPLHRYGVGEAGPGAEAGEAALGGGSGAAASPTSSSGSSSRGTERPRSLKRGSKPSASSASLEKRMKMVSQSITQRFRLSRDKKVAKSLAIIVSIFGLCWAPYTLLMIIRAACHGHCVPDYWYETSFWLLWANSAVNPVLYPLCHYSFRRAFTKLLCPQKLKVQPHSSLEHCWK
With `C[C@@H](N)Cc1c[nH]cn1` the pD2 was 7.8.

What follows are compounds tested against Histamine H3 receptor (Cavia porcellus, UniProt Q9JI35) (assay: In vitro histamine H3 receptor antagonist activity was determined on guinea pig jejunum). Conditions: read-out: pA2 (converted).
Histamine H3 receptor, sequence (Q9JI35 whole entry): as above
Assay type: functional, tissue-based
How it was run: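 Guinea pig jejunum preparations, electrically stimulated to give contractile responses (acetylcholine release). H3 agonists inhibit these responses in a concentration-dependent way. Antagonist pA2 derived from that agonist inhibition, per a previously described method.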
For `Cc1ccccc1C/N=C(\S)N1CCC(c2c[nH]cn2)CC1`, the Kb was 95.5 nM.
`Fc1cccc(C/N=C(\S)N2CCC(c3c[nH]cn3)CC2)c1` showed a Kb of 363 nM.
For `Fc1ccccc1C/N=C(\S)N1CCC(c2c[nH]cn2)CC1`, the Kb was 912 nM.
For `S=C(NCc1ccc(Br)cc1)N1CCC(c2c[nH]cn2)CC1`, the Kb was 339 nM.
Work on `CC(C)(C)c1ccccc1C/N=C(\S)N1CCC(c2c[nH]cn2)CC1` yielded a Kb of 28.8 nM.
Work on `Fc1ccc(C/N=C(\S)N2CCC(c3c[nH]cn3)CC2)cc1` yielded a Kb of 562 nM.
With `S=C(NCc1cccc(Br)c1)N1CCC(c2c[nH]cn2)CC1` the Kb was 33.9 nM.
Compound `S=C(NCc1ccccc1Br)N1CCC(c2c[nH]cn2)CC1` has a Kb of 14.5 nM.
Compound `S=C(NCc1cccc(Cl)c1)N1CCC(c2c[nH]cn2)CC1` has a Kb of 38.9 nM.
Work on `S=C(NCc1cccc(I)c1)N1CCC(c2c[nH]cn2)CC1` yielded a Kb of 15.8 nM.
`S=C(NCc1ccc(I)cc1)N1CCC(c2c[nH]cn2)CC1` gave a Kb of 166 nM.
Compound `S=C(NCc1ccccc1I)N1CCC(c2c[nH]cn2)CC1` has a Kb of 7.41 nM.
For `S=C(NCc1ccccc1)N1CCC(c2c[nH]cn2)CC1`, the Kb was 47.9 nM.
`S=C(NCc1ccc(Cl)cc1)N1CCC(c2c[nH]cn2)CC1` was tested, and the Kb was 61.7 nM.
Compound `S=C(NCc1ccccc1Cl)N1CCC(c2cnc[nH]2)CC1` has a Kb of 6.17 nM.
